Results published in ChEMBL document CHEMBL3351593, “Potent nonimmunosuppressive cyclophilin inhibitors with improved pharmaceutical properties and decreased transporter inhibition” (J Med Chem, 2014).
pEC50, pIC50, pKd: −log10 of the molar value.

Assays:
[1] = biological target: Cytochrome P450 2C19 (Homo sapiens, UniProt P33261); assay: Inhibition of […] (unknown origin); assay type: ADME
[2] = biological target: Peptidyl-prolyl cis-trans isomerase B (Homo sapiens, UniProt P23284); assay: Binding affinity to human cyclophilin B by surface plasmon resonance method
Chain of Peptidyl-prolyl cis-trans isomerase B (P23284 whole entry): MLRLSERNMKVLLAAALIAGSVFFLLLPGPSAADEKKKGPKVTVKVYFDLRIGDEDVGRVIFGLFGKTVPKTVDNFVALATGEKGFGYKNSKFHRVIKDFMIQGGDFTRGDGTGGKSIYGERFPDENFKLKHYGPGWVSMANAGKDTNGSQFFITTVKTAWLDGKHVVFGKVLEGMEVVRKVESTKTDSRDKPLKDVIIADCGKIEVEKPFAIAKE
Summary of the method: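 Biotinylated cyclophilin proteins examined by single-cycle kinetics SPR. Running buffer 10 mM HEPES pH 7.4, 150 mM NaCl, 0.05% P20, 3% DMSO, with inhibitor. Each concentration injected for 1 min at 50 μL/min, then 10 min dissociation. kon, koff and KD obtained from a 1:1 binding fit.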

[3] = biological target: ATP-dependent translocase ABCB1 (Homo sapiens, UniProt P08183); assay: Inhibition of MDR1 (unknown origin) expressed in MDA T0.3 cells using rhodamine 123 substrate; assay type: ADME, cell-based
Chain of ATP-dependent translocase ABCB1 (P08183 whole entry): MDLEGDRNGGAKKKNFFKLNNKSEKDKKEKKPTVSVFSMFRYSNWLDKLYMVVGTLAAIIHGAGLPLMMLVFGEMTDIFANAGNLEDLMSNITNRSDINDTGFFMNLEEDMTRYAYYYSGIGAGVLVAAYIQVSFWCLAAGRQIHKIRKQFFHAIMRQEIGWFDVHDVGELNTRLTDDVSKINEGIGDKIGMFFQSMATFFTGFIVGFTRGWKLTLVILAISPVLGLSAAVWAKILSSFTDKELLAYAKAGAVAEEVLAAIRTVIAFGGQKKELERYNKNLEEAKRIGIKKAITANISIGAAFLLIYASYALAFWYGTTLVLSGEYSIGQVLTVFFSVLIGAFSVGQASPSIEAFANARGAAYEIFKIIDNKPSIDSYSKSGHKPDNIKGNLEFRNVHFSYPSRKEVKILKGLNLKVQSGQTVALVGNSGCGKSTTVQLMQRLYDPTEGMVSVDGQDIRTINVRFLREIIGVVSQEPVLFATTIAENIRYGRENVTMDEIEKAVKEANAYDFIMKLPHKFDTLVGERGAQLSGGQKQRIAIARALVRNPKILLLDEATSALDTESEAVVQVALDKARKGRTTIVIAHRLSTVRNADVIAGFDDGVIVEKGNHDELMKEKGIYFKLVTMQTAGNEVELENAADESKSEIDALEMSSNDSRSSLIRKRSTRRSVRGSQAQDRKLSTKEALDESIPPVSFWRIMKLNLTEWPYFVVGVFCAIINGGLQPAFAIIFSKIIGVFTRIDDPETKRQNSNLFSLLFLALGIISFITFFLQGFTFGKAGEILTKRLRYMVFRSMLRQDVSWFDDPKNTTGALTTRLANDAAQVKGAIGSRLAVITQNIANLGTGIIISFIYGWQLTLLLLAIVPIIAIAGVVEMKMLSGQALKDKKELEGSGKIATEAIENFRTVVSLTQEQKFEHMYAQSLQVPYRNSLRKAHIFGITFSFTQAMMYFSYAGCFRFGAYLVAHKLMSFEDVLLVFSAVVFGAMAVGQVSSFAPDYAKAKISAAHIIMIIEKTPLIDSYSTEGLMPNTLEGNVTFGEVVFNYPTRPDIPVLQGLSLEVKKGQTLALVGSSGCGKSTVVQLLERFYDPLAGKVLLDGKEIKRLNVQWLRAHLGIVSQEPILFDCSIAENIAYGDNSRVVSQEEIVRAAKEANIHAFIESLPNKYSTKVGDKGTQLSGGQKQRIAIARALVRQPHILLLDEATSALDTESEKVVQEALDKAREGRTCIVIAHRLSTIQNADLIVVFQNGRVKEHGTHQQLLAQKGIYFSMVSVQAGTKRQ
Summary of the method: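 MDR1 activity in MDA T0.3 cells, measured with rhodamine 123 as substrate; IC50 reported.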

[4] = tested on: Hepatitis C virus; assay: Antiviral activity against HCV subtype 1a in human Huh7.5 cells expressing subgenomic HCV replicons and coexpressing luciferase reporter gene; assay type: functional, cell-based, Hepacivirus hominis; conditions: Huh-7
Summary of the method: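 Stable Huh7.5 lines carrying genotype 1a or 1b subgenomic replicons with luciferase reporter, made by RNA electroporation and G418 selection. Assay run in phenol red-free DMEM without G418, sixteen half-log compound dilutions, in triplicate. Luciferase signal read after 72 h relative to DMSO controls, giving EC50.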

[5] = biological target: T1, Cytochrome P450 2C8 (Homo sapiens, UniProt P10632); assay: Inhibition of CYP2C8 (unknown origin); assay type: ADME
T1 sequence (P10632 whole entry): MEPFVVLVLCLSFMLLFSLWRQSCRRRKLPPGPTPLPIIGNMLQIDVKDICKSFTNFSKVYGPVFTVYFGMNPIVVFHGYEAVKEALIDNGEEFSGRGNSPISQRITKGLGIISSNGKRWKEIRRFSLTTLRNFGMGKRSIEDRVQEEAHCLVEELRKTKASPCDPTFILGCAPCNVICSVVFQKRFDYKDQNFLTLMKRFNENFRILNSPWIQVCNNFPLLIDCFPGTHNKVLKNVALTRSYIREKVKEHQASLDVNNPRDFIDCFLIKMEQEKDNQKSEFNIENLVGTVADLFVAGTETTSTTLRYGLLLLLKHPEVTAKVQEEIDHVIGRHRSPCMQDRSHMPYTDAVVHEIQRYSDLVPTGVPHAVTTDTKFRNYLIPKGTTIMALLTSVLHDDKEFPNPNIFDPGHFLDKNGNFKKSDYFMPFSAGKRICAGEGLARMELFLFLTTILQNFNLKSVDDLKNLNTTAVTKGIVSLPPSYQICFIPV

[6] = biological target: Peptidyl-prolyl cis-trans isomerase A (Homo sapiens, UniProt P62937); assay: Binding affinity to human cyclophilin A by surface plasmon resonance method
Chain of Peptidyl-prolyl cis-trans isomerase A (P62937 whole entry): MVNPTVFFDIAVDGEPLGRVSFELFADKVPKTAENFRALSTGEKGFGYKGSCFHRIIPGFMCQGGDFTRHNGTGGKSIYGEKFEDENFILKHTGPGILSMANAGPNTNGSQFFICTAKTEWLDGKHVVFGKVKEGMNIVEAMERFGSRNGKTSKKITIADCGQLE

[7] = Lipophilicity, log D of the compound; assay type: physicochemical; conditions: octanol/water
[8] = AUC in dog plasma at 1 mg/kg, po after 72 hrs; assay type: ADME, organism-based, Canis lupus familiaris; set-up: time < 72 hr, dose 1 mg/kg, route oral
Summary of the method: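 Oral dosing as a solution in MEPC: rat 25 mg/kg, dog 1 mg/kg. Blood and plasma collected separately over 0−72 h and AUC computed for each matrix.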

[9] = tested on: PBMC; assay: Cytotoxicity against PHA-stimulated human PBMC by 5-bromo-2'-deoxyuridine incorporation assay; assay type: cell-based
Summary of the method: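 Fresh PBMCs from two human donors in X-VIVO 15 medium, stimulated with PHA. Seven concentrations taken from a half-log series. Incubated 60 h at 37 °C, 5% CO2, with BrdU added for the final 12 h. Incorporation read by anti-BrdU ELISA at 450 nm. Percent inhibition against PHA-stimulated untreated cells after background subtraction, four-parameter fit giving IC50.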

[10] = biological target: Cytochrome P450 2D6 (Homo sapiens, UniProt P10635); assay: Inhibition of CYP2D6 (unknown origin); assay type: ADME
Chain of Cytochrome P450 2D6 (P10635 whole entry): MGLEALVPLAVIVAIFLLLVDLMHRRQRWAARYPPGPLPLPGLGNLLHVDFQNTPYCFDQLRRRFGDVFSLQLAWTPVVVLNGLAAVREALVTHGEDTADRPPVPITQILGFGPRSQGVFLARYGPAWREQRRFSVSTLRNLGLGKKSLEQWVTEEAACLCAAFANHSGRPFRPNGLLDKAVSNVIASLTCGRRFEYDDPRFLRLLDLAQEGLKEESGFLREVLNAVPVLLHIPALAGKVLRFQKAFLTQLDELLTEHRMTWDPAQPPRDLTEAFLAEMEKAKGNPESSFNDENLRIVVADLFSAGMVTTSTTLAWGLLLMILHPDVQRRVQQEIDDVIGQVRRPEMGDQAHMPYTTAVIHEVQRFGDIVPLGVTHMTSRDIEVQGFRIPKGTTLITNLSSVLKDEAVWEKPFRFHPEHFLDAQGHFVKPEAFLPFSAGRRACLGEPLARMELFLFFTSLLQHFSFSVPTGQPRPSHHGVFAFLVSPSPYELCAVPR

[11] = biological target: T2, Solute carrier organic anion transporter family member 1B3 (Homo sapiens, UniProt Q9NPD5); assay: Inhibition of OATP1B3 (unknown origin) expressed in HEK293 cells using [3H]estradiol-17beta-glucuronide substrate; assay type: ADME, cell-based
T2 sequence (Q9NPD5 whole entry): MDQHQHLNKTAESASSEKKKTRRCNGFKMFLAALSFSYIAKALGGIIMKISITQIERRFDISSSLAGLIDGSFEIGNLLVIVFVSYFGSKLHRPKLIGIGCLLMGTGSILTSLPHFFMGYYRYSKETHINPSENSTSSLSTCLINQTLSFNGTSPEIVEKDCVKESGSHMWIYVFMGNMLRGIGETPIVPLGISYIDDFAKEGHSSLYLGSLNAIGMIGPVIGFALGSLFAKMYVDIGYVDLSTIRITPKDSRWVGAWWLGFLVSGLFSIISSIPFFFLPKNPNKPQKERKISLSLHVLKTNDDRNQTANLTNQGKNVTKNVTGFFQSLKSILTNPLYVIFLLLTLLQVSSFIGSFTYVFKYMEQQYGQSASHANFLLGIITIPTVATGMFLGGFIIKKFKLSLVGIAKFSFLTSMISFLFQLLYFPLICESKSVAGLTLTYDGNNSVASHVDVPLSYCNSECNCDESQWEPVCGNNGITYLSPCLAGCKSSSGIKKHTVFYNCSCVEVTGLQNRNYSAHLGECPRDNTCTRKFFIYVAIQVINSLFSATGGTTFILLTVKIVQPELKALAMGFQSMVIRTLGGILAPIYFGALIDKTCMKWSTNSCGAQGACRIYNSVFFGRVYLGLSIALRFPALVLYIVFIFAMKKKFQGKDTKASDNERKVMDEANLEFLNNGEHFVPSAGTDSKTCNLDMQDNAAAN
Summary of the method: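 Recombinant OATP1B1 or OATP1B3 expressed in HEK293 cells, with [3H]estradiol-17β-glucuronide as substrate; IC50 determined.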

[12] = biological target: Cytochrome P450 3A4 (Homo sapiens, UniProt P08684); assay: Inhibition of CYP3A4 (unknown origin); assay type: ADME
Chain of Cytochrome P450 3A4 (P08684 whole entry): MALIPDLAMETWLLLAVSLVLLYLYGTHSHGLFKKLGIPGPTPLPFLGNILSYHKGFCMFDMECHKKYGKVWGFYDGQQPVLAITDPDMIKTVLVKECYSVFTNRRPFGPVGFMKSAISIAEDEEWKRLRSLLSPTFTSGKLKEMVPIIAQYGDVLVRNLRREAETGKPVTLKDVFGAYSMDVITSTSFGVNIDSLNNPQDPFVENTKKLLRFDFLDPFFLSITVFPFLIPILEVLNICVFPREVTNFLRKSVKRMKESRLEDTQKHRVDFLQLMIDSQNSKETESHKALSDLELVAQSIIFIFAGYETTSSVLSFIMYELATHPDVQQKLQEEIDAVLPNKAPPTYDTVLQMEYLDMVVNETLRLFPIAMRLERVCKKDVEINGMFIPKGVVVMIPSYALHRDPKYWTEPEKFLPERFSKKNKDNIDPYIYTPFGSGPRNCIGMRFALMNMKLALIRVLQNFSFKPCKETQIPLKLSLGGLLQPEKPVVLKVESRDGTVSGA

Chain of Cytochrome P450 2C19 (P33261 whole entry): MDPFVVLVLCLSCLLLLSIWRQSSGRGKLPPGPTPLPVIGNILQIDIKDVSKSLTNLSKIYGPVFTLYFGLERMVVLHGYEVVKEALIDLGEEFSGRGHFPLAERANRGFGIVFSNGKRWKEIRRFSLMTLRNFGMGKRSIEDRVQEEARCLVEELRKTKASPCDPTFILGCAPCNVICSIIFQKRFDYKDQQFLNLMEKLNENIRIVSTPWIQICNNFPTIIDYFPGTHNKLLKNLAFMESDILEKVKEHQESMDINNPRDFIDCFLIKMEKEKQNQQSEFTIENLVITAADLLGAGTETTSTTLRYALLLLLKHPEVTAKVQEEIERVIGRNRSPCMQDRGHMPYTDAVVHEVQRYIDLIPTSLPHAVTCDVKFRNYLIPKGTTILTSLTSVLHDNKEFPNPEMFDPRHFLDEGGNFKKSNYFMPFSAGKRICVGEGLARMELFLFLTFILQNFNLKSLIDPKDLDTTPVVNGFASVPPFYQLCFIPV

| pIC50 [1] | pKd [2] | pIC50 [3] | pEC50 [4] | pIC50 [5] | pKd [6] | logD [7] | AUC at 72 h [8] | pIC50 [10] | pIC50 [11] | pIC50 [12] | Structure (SMILES) | pIC50 [9] |
| --- | --- | --- | --- | --- | --- | --- | --- | --- | --- | --- | --- | --- |
| < 4.40 | 8.92 | 5.20 | 7.15 | < 4.40 | 8.92 | 3.9 | 0.9 µM·h | < 4.40 | 6.06 | < 4.40 | C/C=C/C[C@@H](C)[C@@H](O)[C@H]1C(=O)N[C@@H](CC)C(=O)N(C)[C@H](C)C(=O)N(C)[C@@H]([C@@H](C)CN2CCN(CCOC)CC2)C(=O)N[C@@H](C(C)C)C(=O)N(C)[C@@H](CC(C)C)C(=O)N[C@@H](C)C(=O)N[C@H](C)C(=O)N(C)[C@@H](CC(C)C)C(=O)N(C)[C@@H](CC(C)C)C(=O)N(C)[C@@H](C(C)C)C(=O)N1C | 4.88 |
|  | 9.00 | 6.23 | 7.15 |  | 8.66 | > 6 | 0.4 µM·h |  | 6.66 |  | C/C=C/C[C@@H](C)[C@@H](O)[C@H]1C(=O)N[C@@H](CC)C(=O)N(C)[C@H](C)C(=O)N(CC)[C@@H](C(C)C)C(=O)N[C@@H](C(C)C)C(=O)N(C)[C@@H](CC(C)C)C(=O)N[C@@H](C)C(=O)N[C@H](C)C(=O)N(C)[C@@H](CC(C)C)C(=O)N(C)[C@@H](CC(C)C)C(=O)N(C)[C@@H](C(C)C)C(=O)N1C [ALISPORIVIR] | 6.30 |
